Measurements taken from ChEMBL document CHEMBL1140214, “Antitumor activity of new substituted 3-(5-imidazo[2,1-b]thiazolylmethylene)-2-indolinones and 3-(5-imidazo[2,1-b]thiadiazolylmethylene)-2-indolinones: selectivity against colon tumor cells and effect on cell cycle-related events” (2008).
Activity calls are given as the source filed them. No cut-off for these calls is given here.

Key:
NSCLC = test: Antitumor activity against human NSCLC cells after 48 hrs by SRB assay; format: functional; conditions: for GI50 / TGI: Homo sapiens, NSCLC, 48 h; for TGI: read-out: pTGI (converted)
How it was run: (§1)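 NCI 60-cell panel two-stage screen: a single-dose pass at 10^-5 M, then five-dose testing for active compounds. Compounds were dissolved in DMSO and tested at five 10-fold dilutions, the highest 10^-4 M (10^-3 M in some cases). Results are given as the negative log molar concentration at three end points: pGI50, pTGI (total growth inhibition) and pLC50. Means are panel-subtype averages.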

[1] = target: T1, Ornithine decarboxylase (Homo sapiens) (UniProt P11926); test: Inhibition of ornithine decarboxylase in human HT-29 cells assessed as release of radioactive CO2 from [14C-carboxyl] ornithine; format: cell-based
T1 sequence (whole entry): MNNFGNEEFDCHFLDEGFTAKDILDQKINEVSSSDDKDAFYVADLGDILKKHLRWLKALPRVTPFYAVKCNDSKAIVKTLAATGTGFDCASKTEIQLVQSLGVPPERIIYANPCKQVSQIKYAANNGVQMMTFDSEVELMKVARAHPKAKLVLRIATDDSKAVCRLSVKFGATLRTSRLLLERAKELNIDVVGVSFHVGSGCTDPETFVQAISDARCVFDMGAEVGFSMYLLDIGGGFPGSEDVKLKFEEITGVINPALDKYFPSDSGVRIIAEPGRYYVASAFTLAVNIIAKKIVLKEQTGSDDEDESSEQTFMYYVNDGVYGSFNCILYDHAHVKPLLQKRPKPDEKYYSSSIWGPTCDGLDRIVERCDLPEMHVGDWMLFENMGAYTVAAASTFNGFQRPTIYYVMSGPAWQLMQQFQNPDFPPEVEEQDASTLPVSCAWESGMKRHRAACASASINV
How it was run: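 Extracts were taken from HT-29 cells after 24 h exposure to the indicated concentrations of test compound or vincristine. ODC activity was read as 14CO2 released from [14C-carboxyl]ornithine. Mean ± SEM, n=3.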

[2] = Antitumor activity against human ovarian cancer cells after 48 hrs by SRB assay; format: functional, Cancer cell lines; conditions: for GI50 / TGI: Homo sapiens, Cancer cell lines, 48 h; for TGI: read-out: pTGI (converted); how it was run: as §1
Melanoma cell = test: Antitumor activity against human Melanoma cells after 48 hrs by SRB assay; format: functional; conditions: for TGI: read-out: pTGI (converted); how it was run: as §1
[3] = Antitumor activity against human prostate cancer cells after 48 hrs by SRB assay; format: functional, Cancer cell lines; how it was run: as §1
[4] = Antitumor activity against human renal cancer cells after 48 hrs by SRB assay; format: functional, Cancer cell lines; conditions: for GI50 / TGI: Homo sapiens, Cancer cell lines, 48 h; for TGI: read-out: pTGI (converted); how it was run: as §1
Leukemia cell = test: Antitumor activity against human Leukemia cells after 48 hrs by SRB assay; format: functional; conditions: for GI50 / TGI: Homo sapiens, Leukemia cell, 48 h; for TGI: read-out: pTGI (converted); how it was run: as §1
HT-29 [5] = test: Cell cycle arrest in human HT-29 cells assessed as accumulation at G2/M phase at 30 nM after 24 hrs by flow cytometry; format: functional, cell-based
How it was run: (§2)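 HT-29 cells were grown in RPMI 1640 with 10% FBS and 2 mM L-glutamine at 37 °C, 5% CO2, and treated 24 h after plating at 2 × 10^4 cells/cm^2. Exposure was 24 h at 0.5–2 µM test compound or 30 nM vincristine, with DMSO controls. Cells were stained with propidium iodide, RNase and NP-40 for 30 min in the dark, then DNA content was read by flow cytometry. Mean ± SEM, n=3.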

[6] = Antitumor activity against human Breast cancer cells after 48 hrs by SRB assay; format: functional, Cancer cell lines; conditions: for GI50 / TGI: Homo sapiens, Cancer cell lines, 48 h; for TGI: read-out: pTGI (converted); how it was run: as §1
[7] = Antitumor activity against human Colon cancer cells after 48 hrs by SRB assay; format: functional, Cancer cell lines; conditions: for GI50 / TGI: Homo sapiens, Cancer cell lines, 48 h; for TGI: read-out: pTGI (converted); how it was run: as §1
[8] = Antitumor activity against human CNS cancer cells after 48 hrs by SRB assay; format: functional, Cancer cell lines; conditions: for TGI: read-out: pTGI (converted); how it was run: as §1
HT-29 [9] = test: Inhibition of cell proliferation in human HT-29 cells at 2 uM; format: functional, cell-based
How it was run: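 HT-29 cells in RPMI 1640 with 10% FBS were exposed to compound in fresh medium 24 h after plating, with DMSO controls. Cells were counted daily and viability was checked by Trypan blue exclusion.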

HT-29 [10] = test: Induction of apoptosis in human HT-29 cells assessed as caspase activity after 48 hrs by fluorimetric assay; format: functional, cell-based
How it was run: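 DEVDase (caspase) activity was measured fluorometrically in extracts of HT-29 cells treated for 24 or 48 h at the indicated concentrations.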

HT-29 [11] = test: Cell cycle arrest in human HT-29 cells assessed as accumulation at G2/M phase after 24 hrs by flow cytometry; format: functional, cell-based; how it was run: as §2
HT-29 [12] = test: Cell cycle arrest in human HT-29 cells assessed as accumulation at G2/M phase at 2 uM after 24 hrs by flow cytometry; format: functional; how it was run: as §2
HT-29 [13] = test: Increase in cellular tubulin condensation in human HT-29 cells at 1 uM after 24 hrs using DAPI staining by immunofluorescence technique; format: functional, cell-based
How it was run: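 HT-29 cells on glass coverslips at 1 × 10^4 cells/cm^2 were treated 24 h at 1 µM, or with 30 nM vincristine. After fixation they were stained overnight at 4 °C with anti-α-tubulin mouse monoclonal, then 1 h at room temperature with FITC anti-mouse IgG, and counterstained with DAPI. Imaging was by laser scanning confocal microscopy.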

[14] = Homo sapiens, Melanoma cell, 48 h, read-out: pGI50 (converted)
[15] = Homo sapiens, Melanoma cell, 48 h
[16] = Homo sapiens, Cancer cell lines, 48 h
[17] = Homo sapiens, Cancer cell lines, 48 h, read-out: pGI50 (converted)

Row | Structure (SMILES) | GI (NSCLC) [µM] | GI50 (NSCLC) [µM] | TGI (NSCLC) [µM] | GI [2] [µM] | GI50 [2] [µM] | TGI [2] [µM] | GI50 (Melanoma cell; [14]) [µM] | TGI (Melanoma cell; [15]) [µM] | GI [3] [µM] | GI50 [3, 16] [µM] | GI [4] [µM] | GI50 [4] [µM] | TGI [4] [µM] | GI (Leukemia cell) [µM] | GI50 (Leukemia cell) [µM] | TGI (Leukemia cell) [µM] | GI [6] [µM] | GI50 [6] [µM] | TGI [6] [µM] | GI [7] [µM] | other results
1 | CC[C@]1(O)C[C@H]2CN(CCc3c([nH]c4ccccc34)[C@@](C(=O)OC)(c3cc4c(cc3OC)N(C=O)[C@H]3[C@@](O)(C(=O)OC)[C@H](OC(C)=O)[C@]5(CC)C=CCN6CC[C@]43[C@@H]65)C2)C1.O=S(=O)(O)O [VINCRISTINE SULFATE] | 0.25 | 0.251 | 15.8 | 0.32 | 0.316 | 20 | 0.158 | 7.94 | 0.13 | 0.126 | 0.32 | 0.316 | 20 | 0.1 | 0.1 | 15.8 | 0.32 | 0.316 | 7.94 | 0.1 | Activity [1]: Active; CC50 (Melanoma cell; Homo sapiens, Melanoma cell, 48 h, read-out: pLC50 (the source's name) (converted)): 251 µM; TGI ([3]; Homo sapiens, Cancer cell lines, 48 h, read-out: pTGI (converted)): 6.31 µM; Activity (HT-29 [5]): Active; GI50 [7]: 0.1 µM; TGI [7]: 3.98 µM; GI50 [8, 17]: 0.126 µM; TGI [8, 16]: 6.31 µM
2 | COc1ccc2c(c1)/C(=C\c1c(C)nc3sc(C)nn13)C(=O)N2 | 5.37 | 5.37 | 56.2 | 5.01 | 5.01 | 72.4 | 6.31 | 69.2 | 3.89 | 3.89 | 6.17 | 6.17 | 91.2 | 1.15 | 1.15 | 38 | 2.63 | 2.63 | 75.9 | 0.69 | Activity [1]: Dose-dependent effect; GI50 (Melanoma cell): 6.31 µM; Activity (HT-29 [9]): Active; Activity (HT-29 [10]): Active; Activity (HT-29 [11]): Dose-dependent effect; Activity (HT-29 [12]): 58%; GI50 [7]: 0.692 µM; TGI [7]: 41.7 µM; GI50 [8]: 2.51 µM; GI50 [8, 17]: 2.51 µM; TGI [8, 16]: 38 µM; Activity (HT-29 [13]): Active
3 | Cc1cn2c(/C=C3/C(=O)N(C)c4ccccc43)c(C)nc2s1 | 17.78 | 17.8 | 75.9 | 15.49 | 15.5 | 74.1 | 13.2 | 72.4 | 21.38 | 21.4 | 22.39 | 22.4 | 97.7 | 5.01 | 5.01 | 20.9 | 5.5 | 5.5 | 55 | 4.57 | GI50 (Melanoma cell): 13.18 µM; GI50 [7]: 4.57 µM; TGI [7]: 69.2 µM; GI50 [8]: 8.71 µM; GI50 [8, 17]: 8.71 µM; TGI [8, 16]: 51.3 µM
4 | Cc1cn2c(/C=C3/C(=O)N(C)c4ccc(O)cc43)c(C)nc2s1 | 12.88 | 12.9 | 67.6 | 9.12 | 9.12 | 52.5 | 7.41 | 63.1 | 12.59 | 12.6 | 13.18 | 13.2 | 85.1 | 3.39 | 3.39 | 27.5 | 4.57 | 4.57 | 38 | 3.89 | GI50 (Melanoma cell): 7.41 µM; GI50 [7]: 3.89 µM; TGI [7]: 56.2 µM; GI50 [8]: 4.57 µM; GI50 [8, 17]: 4.57 µM; TGI [8, 16]: 37.2 µM
